A short description of series [1]: Partition coefficient between octanol and phosphate buffer (pH 7.4) was observed for the compound. The format is physicochemical. A digest of the protocol: (§1)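 Partition coefficient measured as distribution between 1-octanol and pH 7.4 phosphate buffer, following the Hansch method.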
The subject of series [2] is Mus musculus. Kind of series: Antitumor activity against P388 mouse leukemia as maximum and average change in body weight was reported at a dose of 12.8 mg/kg per injection. The format is functional.
Series [3] has as its system Mus musculus. In words: Antitumor activity against P388 mouse leukemia as maximum and average change in body weight was reported at a dose of 25.6 mg/kg per injection. The format is functional.
The test system of series [4] is Mus musculus. In words: Antitumor activity against P388 mouse leukemia as maximum and average change in body weight was reported at a dose of 3.2 mg/kg per injection. The format is functional.
Series [5] concerns Mus musculus. Kind of series: Antitumor activity against P388 mouse leukemia as maximum and median survival time as % T/C was reported at a dose of 12.8 mg/Kg per injection. The format is functional. The essentials: (§2)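 P388 ascites, 10⁶ cells implanted in female CDF₁ mice. Six mice per dose; single treatment on day 1 only. Ten controls received saline. Survival recorded as median survival time; % T/C = treated vs control MST, with % T/C > 125 taken as active.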

The test system of series [6] is Mus musculus. Kind of series: Antitumor activity against P388 mouse leukemia as maximum and median survival time as % T/C was reported at a dose of 3.2 mg/Kg per injection. The format is functional. A digest of the protocol: as §2
The subject of series [7] is Mus musculus. Kind of series: Antitumor activity against P388 mouse leukemia as maximum and median survival time as % T/C was reported at a dose of 6.4 mg/Kg per injection. The format is functional. The essentials:
as §2

Series [8] is filed under the species Mus musculus. Kind of series: Antitumor activity in P388 mouse leukemia and maximum % T/C value was determined at optimal dose (OD). The format is functional. The essentials: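 P388 ascites leukemia: 10⁶ ascites cells implanted in female CDF₁ mice. Each dose level was given on day 1 only, to six mice per dose. Ten control mice received saline. Median survival time (MST) was recorded, and % T/C > 125 was taken as active.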

Series [9] deals with Mus musculus. In words: Antitumor activity against P388 mouse leukemia as maximum and average change in body weight was reported at a dose of 6.4 mg/kg per injection. The format is functional.
Series [10] concerns Escherichia coli. In words: Phage induction (ILB) in Escherichia coli: ratio was reported at a dose of 0.8 ug/mL.
Series [11] concerns Escherichia coli. Kind of series: Phage induction (ILB) in Escherichia coli: ratio was reported at a dose of 3.1 ug/mL.
Series [12] has as its system Mus musculus. In words: Antitumor activity against P388 mouse leukemia as maximum and average change in body weight was reported at a dose of 0.8 mg/kg per injection. The format is functional.
Series [13] concerns Mus musculus. Kind of series: Antitumor activity against P388 mouse leukemia as maximum and average change in body weight was reported at a dose of 1.6 mg/kg per injection. The format is functional.
Series [14] concerns Mus musculus. In words: Antitumor activity against P388 mouse leukemia as maximum and median survival time as % T/C was reported at a dose of 0.8 mg/Kg per injection. The format is functional. A digest of the protocol:
as §2

The test system of series [15] is Mus musculus. Kind of series: Antitumor activity against P388 mouse leukemia as maximum and median survival time as % T/C was reported at a dose of 1.6 mg/Kg per injection. The format is functional. A digest of the protocol:
as §2

Series [16] can be described thus: Partition coefficient between octanol and phosphate buffer (pH 7.4) was observed for the compound at pH 7.4. The format is physicochemical. The essentials:
as §1

Series [17] relates to Escherichia coli. In words: Induction of phage in Escherichia coli(ILB) expressed as Ratio of plaques in treated bacterial cultures to those in control at a dose of 0.8 ug/mL. The format is functional. The essentials: (§3)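 Phage induction (ILB) in Escherichia coli: latent phage was activated in bacterial cultures exposed to compound at the stated concentration. Plaques (clear areas) were counted, and the value reported is plaques in treated culture divided by plaques in the untreated control.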

For series [18], the system named is Escherichia coli. In words: Induction of phage in Escherichia coli(ILB) expressed as Ratio of plaques in treated bacterial cultures to those in control at a dose of 3.1 ug/mL. The format is functional. A digest of the protocol: as §3
Series [19] concerns Mus musculus. In words: Antitumor activity against P388 mouse leukemia as maximum and average change in body weight was reported at a dose of 0.2 mg/kg per injection. The format is functional.
Series [20] relates to Mus musculus. Kind of series: Antitumor activity against P388 mouse leukemia as maximum and average change in body weight was reported at a dose of 0.4 mg/Kg per injection. The format is functional.
Series [21] concerns Mus musculus. Kind of series: Antitumor activity against P388 mouse leukemia as maximum and average change in body weight was reported at a dose of 4.8 mg/kg per injection. The format is functional.
For series [22], the system named is Mus musculus. In words: Antitumor activity against P388 mouse leukemia as maximum and median survival time as % T/C was reported at a dose of 0.2 mg/Kg per injection. The format is functional. A digest of the protocol:
as §2

The subject of series [23] is Mus musculus. In words: Antitumor activity against P388 mouse leukemia as maximum and median survival time as % T/C was reported at a dose of 0.4 mg/Kg per injection. The format is functional. A digest of the protocol: as §2
For series [24], the system named is Mus musculus. In words: Antitumor activity against P388 mouse leukemia as maximum and median survival time as % T/C was reported at a dose of 4.8 mg/Kg per injection. The format is functional. The essentials:
as §2

Structures are written as SMILES.

Consider `CNC(=O)OCc1c2c(n3c1C(OC(C)=O)CC3)C(=O)C(C)=C(OC)C2=O` (centres undefined), for which, in series [1], the log distribution coefficient (logD) (as a rule, lipophilicity at a set pH, counting ionised and neutral species) was 2.39. The Average weight change in the series on Mus musculus [2] was 0 g; in the series with Mus musculus [3], -0.2 g; in the series with Mus musculus [4] it was 1 g; in the series on Mus musculus [9], 1.2 g. For the same molecule, the T/C (in general, the result in the treated group divided by that in the control group, in per cent) with Mus musculus [5] is on record as 145%; with Mus musculus [6] it was 120%; with Mus musculus [7], 135%; in the series filed under Mus musculus [8], 180%. The ILB with Escherichia coli [10] was determined as 16.6; in the series on Escherichia coli [11], 34.1.
The molecule `COC1=C(C)C(=O)c2c(c(COC(N)=O)c3n2CCC3OC(C)=O)C1=O` (centres undefined) registered a log distribution coefficient (logD) in series [1] of 1.54. The Average weight change with Mus musculus [12] came out at 1 g; in the series on Mus musculus [13], 0.6 g; in the series with Mus musculus [4], 0.3 g; with Mus musculus [9], 0.1 g. The T/C with Mus musculus [14] worked out at 114%; in the series with Mus musculus [15], 124%; in the series with Mus musculus [6], 133%; in the series listed under Mus musculus [8], 165%. Besides, the ILB in the series with Escherichia coli [10] stood at 13.2; in the series on Escherichia coli [11], 24.5.
Turning to `CNC(=O)OCc1c2c(n3c1C(OC(C)=O)CC3)C(=O)C=C(OC)C2=O` (centres undefined), in series [1], the log distribution coefficient (logD) is 1.19. Further, the T/C in the series listed under Mus musculus [8] worked out at 106%. The values for the ILB with Escherichia coli [10] and in the series on Escherichia coli [11] were 6 and 10.1, respectively.
For `COC1=CC(=O)c2c(c(COC(N)=O)c3n2CCC3OC(C)=O)C1=O` (centres undefined), in series [1], the logD is 0.72. Further, the T/C in the series filed under Mus musculus [8] came to 111%. Besides, the figures for the ILB in the series with Escherichia coli [10] and in the series with Escherichia coli [11] were 11.9 and 18.6, respectively.
As to `CNC(=O)OCc1c2c(n3c1C(OC(C)=O)CC3)C(=O)C=C(N1CCCC1)C2=O` (centres undefined), the logD in series [1] is 1.4. For the same molecule, the ILB in the series with Escherichia coli [10] and in the series on Escherichia coli [11] was 1 each time.
`CNC(=O)OCc1c2c(n3c1C(OC(C)=O)CC3)C(=O)C(Br)=C(N)C2=O` (centres undefined): the log distribution coefficient (logD) in [16] is 1.15. Moreover, the ILB in the series on Escherichia coli [17] stood at 1.2; in the series on Escherichia coli [18] it was 1.1.
Consider `CNC(=O)OCc1c2c(n3c1C(OC(C)=O)CC3)C(=O)C(Cl)=C(OC)C2=O` (centres undefined), for which, in series [1], the logD was determined as 2.08. In addition, the ILB in the series on Escherichia coli [10] is on record as 12.1; in the series with Escherichia coli [11] it was 27.
As to `CO[C@@]12[C@H](COC(N)=O)C3=C(C(=O)C(C)=C(N)C3=O)N1C[C@@H]1N[C@@H]12` [MITOMYCIN], the Average weight change in the series with Mus musculus [19] is 0.8 g; in the series with Mus musculus [20] it was 0.3 g; in the series with Mus musculus [12] it was 0.5 g; in the series on Mus musculus [13], -0.2 g; in the series on Mus musculus [21] it was -2.2 g; in the series with Mus musculus [4], -0.7 g. Moreover, the T/C in the series with Mus musculus [22] is recorded as 120%; with Mus musculus [23], 130%; in the series with Mus musculus [14] it was 135%; in the series on Mus musculus [15], 150%; in the series with Mus musculus [6] it was 195%; with Mus musculus [24], 205%.
`CNC(=O)OCc1c2c(n3c1C(OC(C)=O)CC3)C(=O)C(Br)=C(OC)C2=O` (centres undefined) displayed a T/C in the series listed under Mus musculus [8] of 100%. In addition, the figures for the ILB with Escherichia coli [10] and with Escherichia coli [11] were 7.1 and 12.4, respectively.

Values taken from ChEMBL document CHEMBL1123093, “Synthesis and biological activity of 6-substituted mitosene analogues of the mitomycins” (J Med Chem, 1985).
